According to paper PMC8200842 (The Journal of General Physiology, 2021):
Where two headings read alike, the source gives them in different places.

Columns and labels:
Assay type in all cases: binding
WT MelBSt = WT MelBSt (Salmonella typhimurium, UniProt P30878); experiment: Thermal denaturation by CD spectroscopy
Method in brief: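 Samples sat in a 1-mm cuvette. Ellipticity at 210 nm was recorded from 25–80°C at 1°C intervals, ramping 1°C/min, and expressed as percent unfolded. Tm is the half-maximal ellipticity decrease by curve fitting. Data are SEM; unpaired t test, P<0.05.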

MelBSt = MelBSt (Salmonella typhimurium, UniProt P30878)
D55C MelBSt mutant = D55C MelBSt mutant (Salmonella typhimurium, UniProt P30878, D55C); experiment: Thermal denaturation by CD spectroscopy; conditions: D55C MelBSt 10 µM, component at 50 mM in CD buffer, ellipticity at 210 nm
[1] = WT MelBSt 10 µM, component at 50 mM in CD buffer, ellipticity at 210 nm
[2] = MelBSt with 100 mM NaCl (MelBSt/Na^+ binary complex), 15°C
[3] = MelBSt with 100 mM NaCl (MelBSt/Na^+ binary complex), 20°C
[4] = MelBSt with 100 mM NaCl (MelBSt/Na^+ binary complex), 25°C
[5] = MelBSt with 100 mM NaCl (MelBSt/Na^+ binary complex), 30°C
[6] = MelBSt with 100 mM NaCl (MelBSt/Na^+ binary complex), 35°C
[7] = apo MelBSt, range over 15°C, 20°C, 25°C and 30°C
[8] = binding to MelBSt/Na^+ binary complex

## OC[C@H]1O[C@H](OCC2O[C@@H](O)[C@H](O)[C@@H](O)[C@@H]2O)[C@H](O)[C@@H](O)[C@H]1O (stereo partly shown) [Mel, melibiose]
WT MelBSt; [1]
  10% unfolding: 45.95 ± 0.47 °C
  50% unfolding (Tm): 54.07 ± 0.07 °C
  90% unfolding: 64.24 ± 0.42 °C
WT MelBSt; WT MelBSt, difference in Tm compared with apo
  ΔTm: 0.78 (<0.05) °C
MelBSt; [2]
  Entropy change (−TΔS): -2.3 ± 0.16 kcal/mol
  Free energy change (ΔG): -3.927 ± 0.0072 kcal/mol
  Kd: 1.05 ± 0.01 mM
  ΔH: -1.54 ± 0.103 kcal/mol
MelBSt; [3]
  Entropy change (−TΔS): -1.76 ± 0.237 kcal/mol
  Free energy change (ΔG): -4.085 ± 0.0956 kcal/mol
  Kd: 0.95 ± 0.13 mM
  ΔH: -2.32 ± 0.141 kcal/mol
MelBSt; [4]
  Entropy change (−TΔS): -1.14 ± 0.0621 kcal/mol
  Free energy change (ΔG): -3.994 ± 0.0072 kcal/mol
  Kd: 1.18 ± 0.01 mM
  ΔH: -2.861 ± 0.055 kcal/mol
MelBSt; [5]
  Entropy change (−TΔS): -0.712 ± 0.0741 kcal/mol
  Free energy change (ΔG): -3.956 ± 0.017 kcal/mol
  Kd: 1.41 ± 0.04 mM
  ΔH: -3.243 ± 0.0574 kcal/mol
MelBSt; [6]
  Entropy change (−TΔS): -0.261 ± 0.055 kcal/mol
  Free energy change (ΔG): -3.879 ± 0.0478 kcal/mol
  Kd: 1.78 ± 0.14 mM
  ΔH: -3.623 ± 0.105 kcal/mol
MelBSt; apo MelBSt (main buffer), 15°C
  Entropy change (−TΔS): 3.499 ± 1.03 kcal/mol
  Free energy change (ΔG): -2.694 ± 0.0645 kcal/mol
  Kd: 9.15 ± 1.06 mM
  ΔH: -6.193 ± 1.09 kcal/mol
MelBSt; apo MelBSt (main buffer), 15°C, listed as melibiose
  ΔH: -6.193 kcal/mol
MelBSt; apo MelBSt (main buffer), 20°C
  Entropy change (−TΔS): 2.849 ± 1.19 kcal/mol
  Free energy change (ΔG): -2.71 ± 0.0621 kcal/mol
  Kd: 9.59 ± 1.01 mM
  ΔH: -5.559 ± 1.25 kcal/mol
MelBSt; apo MelBSt (main buffer), 25°C
  Entropy change (−TΔS): 2 ± 1.6 kcal/mol
  Free energy change (ΔG): -2.698 ± 0.139 kcal/mol
  Kd: 10.8 ± 2.49 mM
  ΔH: -4.694 ± 1.47 kcal/mol
MelBSt; apo MelBSt (main buffer), 30°C
  Entropy change (−TΔS): 1.34 ± 1.35 kcal/mol
  Free energy change (ΔG): -2.584 ± 0.0526 kcal/mol
  Kd: 13.8 ± 1.18 mM
  ΔH: -3.92 ± 1.3 kcal/mol
MelBSt; apo MelBSt (main buffer), 30°C, listed as melibiose
  ΔH: -3.92 kcal/mol
MelBSt; apo MelBSt, from 15°C to 30°C
  ΔΔH: ~2.39 kcal/mol
MelBSt; [7]
  Kd: 9 to 13 mM
  binding free energy ΔG: -2.694 to -2.584 kcal/mol
MelBSt; [8]
  −ΔSConf: 59.86 J/mol·K
  −ΔSMix: 33.00 J/mol·K
  −ΔSSolv: −108.78 J/mol·K
  −ΔSSum at °25 C: −15.92 J/mol·K
MelBSt; binding to apo MelBSt
  −ΔSConf: −169.20 J/mol·K
  −ΔSMix: 33.00 J/mol·K
  −ΔSSolv: 164.61 J/mol·K
  −ΔSSum at °25 C: 28.41 J/mol·K
MelBSt; binding to apo MelBSt, slope of ΔH versus temperature 15-30°C
  ΔCp: 643.01 ± 26.92 J/mol·K
D55C MelBSt mutant
  50% unfolding (Tm): >80 °C
